Experimental findings from ChEMBL document CHEMBL3244384, “3,4-Methylenedioxyphenyl-, isopropylidenedioxyphenyl-, and benzyl-substituted chiral 2-aminosuccinimides and 3-aminopyrrolidines. Stereoselective investigations of potential anti-parkinsonian, antipsychotic, and anticonvulsant activities” (J Med Chem, 1977) are described below.

For series [1], the system named is Mus musculus. As to the kind of experiment: Neurotoxicity in ip dosed albino CD-1 mouse assessed as time to peak central activity by rotarod test. The class given is toxicity, organism-based. The settings on record: in vivo. Summed up:
(§1)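 Male CD-1 mice (20-25 g), groups of 6-12, given ip doses in aqueous solution (1.0 mL/100 g). Neurotoxicity = failure to stay 1 min on a rod turning at 6 rpm. Time of peak central activity found. TD50 and 95% limits by Litchfield-Wilcoxon from at least three points in the 10-90% range.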
(In the rotarod test animals must keep their balance on a rotating rod.)

The nature of series [2]: Neurotoxicity in ip dosed albino CD-1 mouse by rotarod test. The class given is toxicity, organism-based. The settings on record: in vivo. Summed up: as §1
For series [3], the system named is Mus musculus. Kind of series: Anticonvulsant activity in ip dosed albino CD-1 mouse assessed as threshold ratio for pentylenetetrazole-induced tonic-clonic seizures at 0.5 time TD50 measured at time of peak effect relative to saline-treated control. The format is functional. Summed up: (§2)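 Male CD-1 mice (20-25 g) given saline or 0.5 TD50 test compound ip. At time of peak activity, pentylenetetrazole (0.5%) infused iv at 0.51 mL/min until minimal (clonic) or maximal (tonic-clonic) seizure. Threshold ratio = mean mg/kg pentylenetetrazole in treated mice ÷ mg/kg in saline mice, with 95% confidence intervals.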

Series [4] concerns Mus musculus. As to the kind of experiment: Anti-parkinsonian activity in ip dosed albino CD-1 mouse assessed as inhibition of oxotremorine-induced salivation at 0.25 to 1 time TD50 administered 30 mins prior challenge. The format is functional, organism-based. Summed up: (§3)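 Male CD-1 mice (20-25 g), groups of five, given test compound ip (aqueous, 1.0 mL/100 g) or saline 30 min before oxotremorine 1 mg/kg ip. Tremor intensity scored 0 absent, 1 mild, 2 moderate, 3 severe, summed over five animals; diarrhea and salivation also observed.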

Series [5] relates to Mus musculus. As to the kind of experiment: Anticonvulsant activity in ip dosed albino CD-1 mouse assessed as protection from maximal electroshock-induced seizures measured at time of peak effect. The settings on record: CD-1, ip. The class given is functional. Summed up:
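Male CD-1 mice (20-25 g) dosed ip in aqueous solution (1.0 mL/100 g). At time of peak rotarod activity, MES given by corneal electrodes (50-mA ac, 0.2 s). End point: abolition of hindlimb-extensor component.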
On the technique in general: The maximal electroshock test induces tonic seizures with an electrical stimulus.

The subject of series [6] is Mus musculus. As to the kind of experiment: Anti-parkinsonian activity in ip dosed albino CD-1 mouse assessed as inhibition of oxotremorine-induced diarrhea at 0.25 to 1 time TD50 administered 30 mins prior challenge. The format is functional, organism-based. Summed up: as §3
Series [7] relates to Mus musculus. Kind of series: Anti-parkinsonian activity in ip dosed albino CD-1 mouse assessed as inhibition of oxotremorine-induced tremor at 0.25 to 1 time TD50 administered 30 mins prior challenge. The format is functional, organism-based. Summed up: as §3
Series [8] deals with Mus musculus. Kind of series: Anticonvulsant activity in ip dosed albino CD-1 mouse assessed as threshold ratio for pentylenetetrazole-induced clonic seizures at 0.5 time TD50 measured at time of peak effect relative to saline-treated control. The format is functional. Summed up:
as §2

The test system of series [9] is Mus musculus. As to the kind of experiment: Anti-parkinsonian activity in ip dosed albino CD-1 mouse assessed as inhibition of oxotremorine-induced tremor administered 30 mins prior challenge. The class given is functional, organism-based. Summed up:
as §3

The subject of series [10] is Mus musculus. Kind of series: Toxicity in albino CD-1 mouse assessed as clonic-like seizure activity at >/= 2.68 mmol/kg, ip. The settings on record: in vivo. The class given is organism-based.
Series [11] in a line: Protective index, ratio of TD50 for neurotoxicity to ED50 for anticonvulsant activity in ip dosed albino CD-1 mouse. The format is toxicity, organism-based. The settings on record: in vivo, read-out: Ratio TD50/ED50. Summed up:
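Groups of 6-12 male CD-1 mice dosed ip across a range giving at least three points at 10-90% MES protection or rotarod neurotoxicity. ED50 and TD50 by Litchfield-Wilcoxon; PI = TD50/ED50, not calculated when protection is below 50%.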

Series [12] has as its system Mus musculus. Kind of series: Toxicity in albino CD-1 mouse assessed as mortality at >/= 2.68 mmol/kg, ip. The class given is organism-based. The settings on record: in vivo.
Series [13] deals with Mus musculus. As to the kind of experiment: Toxicity in albino CD-1 mouse assessed as sedation at >/= 2.68 mmol/kg, ip. The class given is organism-based. The settings on record: in vivo.
Series [14] relates to Mus musculus. As to the kind of experiment: Toxicity in albino CD-1 mouse assessed as loss of righting reflex at >/= 2.68 mmol/kg, ip. The format is organism-based. The settings on record: in vivo.
A short description of series [15]: Antagonist activity at acetylcholine receptor (unknown origin). Further details: species or system Homo sapiens.
Series [16] has as its system Mus musculus. As to the kind of experiment: Toxicity in albino CD-1 mouse assessed as behavioral effect at 2.81 mmol/kg, ip. The format is organism-based. The settings on record: in vivo.
For series [17], the system named is Mus musculus. Kind of series: Toxicity in albino CD-1 mouse assessed as occasional clonic seizure-like movements at >/= 6.1 mmol/kg, ip. The format is organism-based. The settings on record: in vivo.
The test system of series [18] is Mus musculus. Kind of series: Toxicity in albino CD-1 mouse assessed as twitching at >/= 6.1 mmol/kg, ip. The class given is organism-based. The settings on record: in vivo.
The test system of series [19] is Mus musculus. As to the kind of experiment: Toxicity in albino CD-1 mouse assessed as increased excitability to touch at >/= 6.1 mmol/kg, ip. The class given is organism-based. The settings on record: in vivo.
For series [20], the system named is Mus musculus. Kind of series: Toxicity in albino CD-1 mouse assessed as loss of righting reflex at >/= 6.1 mmol/kg, ip. The format is organism-based. The settings on record: in vivo.

Activity calls are given as the source filed them.

Broadly, the TD50 is the 50% point of the dose-response relation for the toxic effect studied. Higher therefore signals harm only at a large dose. One may read the ED50 as the dose that gives a 50% effect, or the effect in half of the subjects. `CC1(C)Oc2ccc(N3C(=O)C[C@@H](N)C3=O)cc2O1.Cl`: the Time in the series with Mus musculus [1] amounted to 15 min. The compound further returned a TD50 in [2] of 960 µmol/kg. Further, the Ratio in the series with Mus musculus [3] was determined as 1.66; with Mus musculus [8] it was 1.28. In addition, the outcome with Mus musculus [4] and in the series on Mus musculus [6] was inactive. In addition, the ED50 in the series on Mus musculus [5] was found to be 570 µmol/kg. For the same compound, in the series on Mus musculus [7], the outcome was Active. The Activity result in the series on Mus musculus [9] was “Dose-dependent effect”; with Mus musculus [10] it was “Toxic”; in the series with Mus musculus [12], “Toxic”; with Mus musculus [13] it was “Toxic”; in the series on Mus musculus [14], “Toxic”. The selectivity ratio in [11] worked out at 1.68.

A word on the pA2: it is a measure of antagonist potency on a negative log scale. Consider `CCN[C@@H]1CCN(c2ccccc2)C1`, for which the pA2 in series [15] is listed as 3.5.

`Cl.N[C@H]1CC(=O)N(Cc2ccc3c(c2)OCO3)C1=O`: the Time in the series with Mus musculus [1] was determined as 15 min. Besides, in series [2], the TD50 stood at 2000 µmol/kg. In addition, the figures for the Ratio in the series with Mus musculus [3] and with Mus musculus [8] were 1.09 and 1.54, respectively. For the same compound, in the series on Mus musculus [5], the ED50 worked out at 700 µmol/kg. The selectivity ratio in [11] was determined as 2.85. Besides, the Activity result in the series on Mus musculus [16] is “Non-toxic”.

Regarding `Cl.N[C@H]1CC(=O)N(c2ccc3c(c2)OCO3)C1=O`, the Time with Mus musculus [1] came out at 45 min. For the same compound, in [2], the TD50 amounted to 5040 µmol/kg. The Ratio in the series on Mus musculus [3] turned out to be 0.92; in the series with Mus musculus [8], 1.08. Besides, the outcome in the series with Mus musculus [4] and in the series on Mus musculus [6] was Active. Also, in the series with Mus musculus [5], the ED50 was 5040 µmol/kg. Further, the result in the series with Mus musculus [7] was inactive.

On to `CCC1(C)CC(=O)NC1=O` (stereo not given) [ETHOSUXIMIDE], for which the Time in the series on Mus musculus [1] is 5 min. Besides, the TD50 in series [2] came out at 2320 µmol/kg. The Ratio with Mus musculus [3] is 1.71; with Mus musculus [8], 1.34. Besides, the ED50 in the series with Mus musculus [5] came out at 2320 µmol/kg.

`CN1C(=O)OC(C)(C)C1=O` [TRIMETHADIONE]: the Time with Mus musculus [1] is listed as 5 min. In [2], this compound came in with a TD50 of 3980 µmol/kg. Moreover, the Ratio with Mus musculus [3] came out at 2.25; in the series on Mus musculus [8] it was 2.05. The ED50 in the series with Mus musculus [5] amounted to 3720 µmol/kg. The selectivity ratio in series [11] was determined as 1.07.

For the compound `O=C1N=C([O-])NC1(c1ccccc1)c1ccccc1.[Na+]` [PHENYTOIN SODIUM], the Time with Mus musculus [1] is listed as 45 min. This compound yielded a TD50 in [2] of 220 µmol/kg. Further, the figures for the Ratio with Mus musculus [3] and with Mus musculus [8] were 2.08 and 1.07, respectively. Further, in the series on Mus musculus [5], the ED50 was determined as 22 µmol/kg. In addition, the selectivity ratio in [11] was determined as 10.

Take `CC(=O)N[C@@H]1CC(=O)N(Cc2ccccc2)C1=O`: in the series on Mus musculus [1], the Time amounted to 30 min. Further, the TD50 in [2] is 4760 µmol/kg. Moreover, the Ratio is on record as 0.85 in the series on Mus musculus [3] and 1.36 with Mus musculus [8]. For the same compound, the ED50 with Mus musculus [5] amounted to 1460 µmol/kg. The Activity result in the series on Mus musculus [17], in the series with Mus musculus [18], in the series with Mus musculus [19] and in the series on Mus musculus [20] was “Toxic” in each case. For the same compound, the selectivity ratio in series [11] came to 3.25.

Consider `CC(=O)N[C@H]1CC(=O)N(Cc2ccccc2)C1=O`, for which the Time in the series with Mus musculus [1] was 30 min. In [2], the TD50 came to 5280 µmol/kg. Moreover, the values for the Ratio in the series on Mus musculus [3] and with Mus musculus [8] were 1.11 and 1.06, respectively. In addition, the ED50 in the series with Mus musculus [5] was 1200 µmol/kg. The Activity entry in the series with Mus musculus [17], in the series with Mus musculus [18], in the series with Mus musculus [19] and in the series with Mus musculus [20] was “Toxic” each time. Besides, the selectivity ratio in series [11] was 4.41.

Consider `CC1(C)Oc2ccc(N3C(=O)C[C@H](N)C3=O)cc2O1.Cl`, for which the Time in the series on Mus musculus [1] is reported as 30 min. The compound further gave a TD50 in series [2] of 1220 µmol/kg. Also, the Ratio in the series with Mus musculus [3] came to 1.34; in the series on Mus musculus [8], 1.36. Besides, the result in the series on Mus musculus [4] and in the series with Mus musculus [6] was inactive. For the same compound, the ED50 in the series on Mus musculus [5] amounted to 840 µmol/kg. Also, the result in the series with Mus musculus [7] was Active. For the same compound, the Activity entry in the series on Mus musculus [10], with Mus musculus [12], with Mus musculus [13] and in the series on Mus musculus [14] was “Toxic” each time. Moreover, the selectivity ratio in series [11] stood at 1.45.

On to `Cl.N[C@@H]1CC(=O)N(c2ccc3c(c2)OCO3)C1=O`, for which the Time with Mus musculus [1] is recorded as 45 min. Further, the TD50 in series [2] was 3330 µmol/kg. In addition, the Ratio with Mus musculus [3] was found to be 0.75; in the series on Mus musculus [8], 1.03. Also, the outcome in the series on Mus musculus [4] and with Mus musculus [6] was Active. In addition, the ED50 in the series with Mus musculus [5] turned out to be 3330 µmol/kg. Also, in the series on Mus musculus [7], the outcome was inactive.

For the compound `Cl.N[C@@H]1CC(=O)N(Cc2ccc3c(c2)OCO3)C1=O`, the Time with Mus musculus [1] is 15 min. In series [2], this compound displayed a TD50 of 1830 µmol/kg. In addition, the Ratio amounted to 1.18 in the series with Mus musculus [3] and 1.61 in the series with Mus musculus [8]. The ED50 in the series with Mus musculus [5] was 720 µmol/kg. The selectivity ratio in series [11] came out at 2.54. For the same compound, the Activity entry with Mus musculus [16] was “Non-toxic”.
